Source: ChEMBL document CHEMBL5150070, “Tricyclic SpiroLactams Kill Mycobacteria In Vitro and In Vivo by Inhibiting Type II NADH Dehydrogenases” (J Med Chem, 2022)
Converted amounts (≈) assume the structure as drawn.

Experiments:
[1] = tested on: Mycobacterium tuberculosis; experiment: Antimycobacterial activity against Mycobacterium tuberculosis H37Rv assessed as reduction in bacterial cell growth by measuring resazurin reduction incubated for 6 days by fluorescence microplate based assay; type: functional; details: time 6 day
[2] = tested on: Mycobacterium tuberculosis; experiment: Bactericidal activity against Non-replicating Mycobacterium tuberculosis ss18b-lux assessed as decrease in colony forming unit measured at 1 uM after 1 weeks; type: functional
In short: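 Streptomycin-dependent 18b-lux starved of streptomycin for 14 days (OD600 reset to 0.2 on days 7 and 13) to become non-replicating. Diluted to OD600 0.15 on dispensed compound and held at 37°C. On day 7, active wells plated on 7H11-OADC with 50 µg/mL streptomycin and incubated up to 8 weeks for cfu.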

[3] = tested on: Mycobacterium tuberculosis; experiment: Bactericidal activity against Non-replicating Mycobacterium tuberculosis ss18b-lux model assessed as decrease in luminescence at 10 to 10000 nM; type: functional, organism-based; details: dose 10-10000 nM, TDE = time-dependent effect
In short: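 Non-replicating streptomycin-starved 18b-lux (14-day starvation) diluted to OD600 0.15 in white 96-well plates with compound and incubated at 37°C. Luminescence read on days 1, 2, 5 and 7 and expressed relative to no-antibiotic controls (n ≥ 3).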

[4] = tested on: Mycobacterium tuberculosis; experiment: Antimycobacterial activity against Mycobacterium tuberculosis H37Rv infected in human A-THP1 macrophages assessed as viability of infected macrophages incubated for 96 hrs by fluorescence microplate assay; type: functional, organism-based
In short: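 THP-1 cells differentiated with 50 ng/mL PMA for 72 h, infected with log-phase H37Rv (MOI 10, 2 h), and extracellular bacteria killed with 50 µg/mL amikacin for 1 h. Cells detached and seeded at 5×10⁵/mL in RPMI-10% FBS with PMA onto pre-dispensed compound, 96 h at 37°C, 5% CO₂. Macrophage viability by 0.05% resazurin fluorescence.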

SMILES	MIC98 [1] [µM]	Activity [2] [log10CFU]	Activity [3]	IC50 [4] [nM]
Cc1ccc(CN2CC[C@]34OC[C@H](C(C)C)N3C(=O)CC[C@@H]4C2)cc1	1.7 (≈ 0.582 µg/mL)			
O=C1CC[C@@H]2CN(Cc3ccccc3)CC[C@@]23OC[C@H](C2CC2)N13	37.5 (≈ 12.2 µg/mL)			
COc1nc2ccc(Br)cc2cc1[C@@H](c1ccccc1)[C@@](O)(CCN(C)C)c1cccc2ccccc12 [BEDAQUILINE]		1	Tde	34
